pEC50: −log10 of the molar value. Values after ≈ are worked out from the molar mass of the structure shown.
Tests used:
[1] = Cytotoxicity against human HepG2 cells assessed as reduction in cell viability after 48 hrs by MTT assay; assay type: toxicity, cell-based; conditions: read-out: TC50
Procedure, shortened: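 HepG2 cells in supplemented MEM, 9570/well, plated overnight at 37 °C. Twelve 1.6-fold dilutions in duplicate, 57–10,000 ng/mL, for 48 h; mefloquine plate control. MTT added for 1 h at room temperature in the dark, formazan dissolved in acidified isopropanol, absorbance read. IC50 by sigmoidal variable-slope nonlinear regression.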

[2] = Cytotoxicity against […] cells assessed as reduction in cell viability after 96 hrs by presto blue assay; assay type: toxicity; conditions: read-out: TC50
Procedure, shortened: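 NIH 3T3 cells in phenol red-free DMEM with 2% FBS, 5×10^4/well, left 2 h to attach, then exposed to compound 96 h at 37 °C, 5% CO2. PrestoBlue added for 4 h, fluorescence read at ex 530/em 590 nm.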

Trypanosoma cruzi = experiment: Antitrypanosomal activity against Trypanosoma cruzi Tulahuen amastigotes infected in […] cells after 96 hrs by chlorophenol red-beta-D-galactopyranoside based assay; conditions: NIH3T3, 96 h
[3] = tested on: Trypanosoma brucei brucei; experiment: Antitrypanosomal activity against Trypanosoma brucei brucei 427 bloodstream forms after 48 hrs by presto blue dye based fluorescence assay; assay type: functional; conditions: Trypanosoma brucei, 427, 48 h
Leishmania major = experiment: Antileishmanial activity against luciferase-expressing Leishmania major amastigotes infected in mouse RAW264.7 cells after 96 hrs by luminescence assay; assay type: functional, cell-based; conditions: RAW264.7, 96 h
Procedure, shortened: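 RAW 264.7 macrophages, 10,000/well, 24 h at 37 °C, then infected overnight with luciferase-expressing L. major promastigotes (100,000/well) and washed three times. Twelve two-fold dilutions in duplicate, final […]–10,000 ng/mL. 96 h at 37 °C, 5% CO2, then luciferin 30 min in the dark and luminescence read. IC50 by sigmoidal variable-slope nonlinear regression.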

[4] = Thermodynamic aqueous solubility of the compound; assay type: physicochemical; conditions: buffer; read-out: Therm_solubility
[5] = Intrinsic clearance in rat hepatocytes assessed per million cells; assay type: ADME, cell-based, Hepatocyte
[6] = Intrinsic clearance in human liver microsomes; assay type: ADME
[7] = Protein binding in human plasma; assay type: ADME, cell-free
[8] = Ratio of drug level in BALB/c mouse brain to plasma at 10 mg/kg, ip administered as single dose at 0.25 hrs post dose by LC-MS/MS analysis; assay type: ADME, organism-based
Procedure, shortened: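 Female BALB/c mice, 8–12 weeks, single 10 mg/kg i.p. dose (10 mL/kg) in NMP/solutol HS/saline solution. Three mice per time point. Plasma (K2EDTA) and brain collected; brain washed in PBS and homogenized in PBS pH 7.4 to three times its weight. Protein precipitation with acetonitrile, then LC-MS/MS (LLOQ 1.04 ng/mL plasma, 2.08 ng/mL brain). Non-compartmental analysis.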

[9] = Lipophilicity, log D of the compound at pH 7.4; assay type: physicochemical; conditions: buffer
[10] = Fraction unbound in human plasma; assay type: ADME, cell-free

SMILES	pEC50 (Trypanosoma cruzi)	pEC50 [3]	pEC50 (Leishmania major)	solubility thermodynamic [4]	CLH [5]	CLH [6]	PPB [7]	BPR [8]	logD [9]	Fu [10]	CC50 at 48 h [1]	CC50 at 96 h [2]
Fc1cccc(COc2ccc(Nc3ncnc4ccc(-c5cccc(N6CCOCC6)c5)cc34)cc2Cl)c1	–	–	–	–	–	–	–	–	–	–	> 20 µM	–
O=S(=O)(c1ccc(-c2ccc3ncccc3c2)cc1)N1CCOCC1	< 4.70	< 4.70	< 4.70	–	–	–	–	–	–	–	> 20 µM	> 20 µM
COc1ccc(Nc2ccnc3ccc(-c4ccc(S(=O)(=O)N5CCOCC5)cc4)cc23)cc1Cl	5.14	5.77	5.28	–	–	–	–	–	–	–	> 20 µM	> 20 µM
Cc1nnc(Nc2ccnc3ccc(-c4ccc(S(=O)(=O)N5CCOCC5)cc4)cc23)nc1C	< 4.70	5.51	< 4.70	–	–	–	–	–	–	–	> 20 µM	> 20 µM
O=S(=O)(c1ccc(-c2ccc3nccc(Nc4ccc(OCc5cccc(F)c5)cc4)c3c2)cc1)N1CCOCC1	5.55	6.43	5.92	2 µM (≈ 1.14 µg/mL)	19 µL/min	98 µL/min/mg	–	–	–	< 0.1%	> 5 µM	–
CCOCCOc1ccnc2ccc(-c3ccc(S(=O)(=O)N4CCOCC4)cc3)cc12	< 4.70	6.15	< 4.70	–	–	–	–	–	–	–	> 20 µM	–
CS(=O)(=O)CCNCc1ccc(-c2ccc3ncnc(Nc4ccc(OCc5cccc(F)c5)c(Cl)c4)c3c2)o1 [LAPATINIB]	–	–	–	–	–	–	–	–	–	–	> 20 µM	–
O=S(=O)(c1ccc(-c2ccc3nccc(Nc4nnc(C5CC5)s4)c3c2)cc1)N1CCOCC1	< 4.70	5.33	5.70	–	–	–	–	–	–	–	> 20 µM	> 20 µM
O=S(=O)(c1ccc(-c2ccc3nccc(Nc4ccc5[nH]nnc5c4)c3c2)cc1)N1CCOCC1	< 4.70	4.80	< 4.70	–	–	–	–	–	–	–	> 20 µM	> 20 µM
COc1ccc(Nc2ccnc3ccc(-c4ccc(S(=O)(=O)N5CCOCC5)cc4)cc23)cc1C	5.44	6.51	5.24	–	–	–	–	–	–	–	9 µM	15 µM
O=S(=O)(c1ccc(-c2ccc3ncnc(Nc4ccc(OCc5cccc(F)c5)cc4)c3c2)cc1)N1CCOCC1	–	–	–	–	–	–	–	–	–	–	> 20 µM	–
Cc1noc(C)c1Nc1ccnc2ccc(-c3ccc(S(=O)(=O)N4CCOCC4)cc3)cc12	< 4.70	5.18	< 4.70	–	–	–	–	–	–	–	> 20 µM	> 20 µM
CCc1nnc(Nc2ccnc3ccc(-c4ccc(S(=O)(=O)N5CCOCC5)cc4)cc23)s1	< 4.70	5.38	5.51	–	–	–	–	–	–	–	> 20 µM	> 20 µM

The next lines start with results.

pEC50 (Trypanosoma cruzi)	pEC50 [3]	pEC50 (Leishmania major)	solubility thermodynamic [4]	CLH [5]	CLH [6]	PPB [7]	BPR [8]	logD [9]	Fu [10]	SMILES	CC50 at 48 h [1]	CC50 at 96 h [2]
< 4.70	5.92	5.27	–	–	–	–	–	–	–	O=S(=O)(c1ccc(-c2ccc3nccc(Nc4cncs4)c3c2)cc1)N1CCOCC1	> 20 µM	> 20 µM
< 4.70	7.62	< 4.70	1.4 µM (≈ 0.627 µg/mL)	31.5 µL/min	207.5 µL/min/mg	95.6%	0.01	3.3	–	O=S(=O)(c1ccc(-c2ccc3nccc(Nc4ccncn4)c3c2)cc1)N1CCOCC1	> 20 µM	> 20 µM
5.41	7.14	5.35	–	–	–	–	–	–	–	Cc1cc(Nc2ccnc3ccc(-c4ccc(S(=O)(=O)N5CCOCC5)cc4)cc23)sn1	> 20 µM	> 20 µM
4.80	5.35	< 4.70	–	–	–	–	–	–	–	O=S(=O)(c1ccc(-c2ccc3nccc(Nc4ccccn4)c3c2)cc1)N1CCOCC1	> 20 µM	> 20 µM
5.12	5.96	< 4.70	–	–	–	–	–	–	–	Cc1cc(Nc2ccnc3ccc(-c4ccc(S(=O)(=O)N5CCOCC5)cc4)cc23)on1	> 20 µM	> 20 µM
< 4.70	5.42	6.43	1 µM (≈ 0.482 µg/mL)	–	–	99.6%	–	–	–	O=S(=O)(c1ccc(-c2ccc3nccc(Nc4ncc(Cl)cn4)c3c2)cc1)N1CCOCC1	> 20 µM	> 20 µM
< 4.70	< 4.70	< 4.70	–	–	–	–	–	–	–	O=S(=O)(c1ccc(-c2ccc3nccc(Nc4ccnnc4)c3c2)cc1)N1CCOCC1	> 20 µM	> 20 µM
< 4.70	5.25	< 4.70	–	–	–	–	–	–	–	COc1ncc(Nc2ccnc3ccc(-c4ccc(S(=O)(=O)N5CCOCC5)cc4)cc23)cn1	> 20 µM	> 20 µM
< 4.70	5.42	< 4.70	–	–	–	–	–	–	–	O=S(=O)(c1ccc(-c2ccc3nccc(Nc4cccnc4)c3c2)cc1)N1CCOCC1	> 20 µM	> 20 µM
< 4.70	< 4.70	< 4.70	–	–	–	–	–	–	–	O=S(=O)(c1ccc(-c2ccc3nccc(Nc4cnccn4)c3c2)cc1)N1CCOCC1	> 20 µM	> 20 µM
< 4.70	5.49	5.24	–	–	–	–	–	–	–	O=[N+]([O-])c1ccc(Nc2ccnc3ccc(-c4ccc(S(=O)(=O)N5CCOCC5)cc4)cc23)cn1	> 20 µM	> 20 µM
< 4.70	5.10	< 4.70	–	–	–	–	–	–	–	N#Cc1cnc(Nc2ccnc3ccc(-c4ccc(S(=O)(=O)N5CCOCC5)cc4)cc23)cn1	> 20 µM	> 20 µM
5.21	5.80	5.92	–	–	–	–	–	–	–	Cc1cnc(Nc2ccnc3ccc(-c4ccc(S(=O)(=O)N5CCOCC5)cc4)cc23)s1	> 20 µM	> 20 µM
< 4.70	5.70	< 4.70	–	–	–	–	–	–	–	Cc1cnnc(Nc2ccnc3ccc(-c4ccc(S(=O)(=O)N5CCOCC5)cc4)cc23)c1	> 20 µM	> 20 µM
5.21	6.01	5.15	–	–	–	–	–	–	–	O=S(=O)(c1ccc(-c2ccc3nccc(Nc4ccccc4)c3c2)cc1)N1CCOCC1	> 20 µM	> 20 µM
< 4.70	5.60	< 4.70	–	–	–	–	–	–	–	CCn1nccc1Nc1ccnc2ccc(-c3ccc(S(=O)(=O)N4CCOCC4)cc3)cc12	> 20 µM	> 20 µM
< 4.70	6.96	< 4.70	–	–	–	–	–	–	–	O=S(=O)(c1ccc(-c2ccc3nccc(Nc4ccncc4)c3c2)cc1)N1CCOCC1	> 20 µM	> 20 µM
